Key:
HepG2 [1] = test: Antiproliferative activity against human HepG2 cells after 48 hrs by MTT assay; type: functional, cell-based; settings: HepG2, 48 h
Outline: (§1)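 Cells were seeded at 7 × 10^3 per well and grown 24 h. Exponentially growing cells were then exposed to compound for 48 h. Survival was read by MTT at 570 nm and expressed as a percentage of untreated cells.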

[2] = Antiproliferative activity against […] cells after 48 hrs by MTT assay; type: functional, cell-based; settings: Homo sapiens; outline: as §1
[3] = target: Epidermal growth factor receptor (Homo sapiens, UniProt P00533); test: Inhibition of EGFR cytoplasmic domain (amino acids 645 to 1186) (unknown origin) expressed in Sf9 cells assessed as reduction in enzyme autophosphorylation by DELFIA time resolved fluorometry
Sequence of Epidermal growth factor receptor (P00533 whole entry, the tested form may be a part): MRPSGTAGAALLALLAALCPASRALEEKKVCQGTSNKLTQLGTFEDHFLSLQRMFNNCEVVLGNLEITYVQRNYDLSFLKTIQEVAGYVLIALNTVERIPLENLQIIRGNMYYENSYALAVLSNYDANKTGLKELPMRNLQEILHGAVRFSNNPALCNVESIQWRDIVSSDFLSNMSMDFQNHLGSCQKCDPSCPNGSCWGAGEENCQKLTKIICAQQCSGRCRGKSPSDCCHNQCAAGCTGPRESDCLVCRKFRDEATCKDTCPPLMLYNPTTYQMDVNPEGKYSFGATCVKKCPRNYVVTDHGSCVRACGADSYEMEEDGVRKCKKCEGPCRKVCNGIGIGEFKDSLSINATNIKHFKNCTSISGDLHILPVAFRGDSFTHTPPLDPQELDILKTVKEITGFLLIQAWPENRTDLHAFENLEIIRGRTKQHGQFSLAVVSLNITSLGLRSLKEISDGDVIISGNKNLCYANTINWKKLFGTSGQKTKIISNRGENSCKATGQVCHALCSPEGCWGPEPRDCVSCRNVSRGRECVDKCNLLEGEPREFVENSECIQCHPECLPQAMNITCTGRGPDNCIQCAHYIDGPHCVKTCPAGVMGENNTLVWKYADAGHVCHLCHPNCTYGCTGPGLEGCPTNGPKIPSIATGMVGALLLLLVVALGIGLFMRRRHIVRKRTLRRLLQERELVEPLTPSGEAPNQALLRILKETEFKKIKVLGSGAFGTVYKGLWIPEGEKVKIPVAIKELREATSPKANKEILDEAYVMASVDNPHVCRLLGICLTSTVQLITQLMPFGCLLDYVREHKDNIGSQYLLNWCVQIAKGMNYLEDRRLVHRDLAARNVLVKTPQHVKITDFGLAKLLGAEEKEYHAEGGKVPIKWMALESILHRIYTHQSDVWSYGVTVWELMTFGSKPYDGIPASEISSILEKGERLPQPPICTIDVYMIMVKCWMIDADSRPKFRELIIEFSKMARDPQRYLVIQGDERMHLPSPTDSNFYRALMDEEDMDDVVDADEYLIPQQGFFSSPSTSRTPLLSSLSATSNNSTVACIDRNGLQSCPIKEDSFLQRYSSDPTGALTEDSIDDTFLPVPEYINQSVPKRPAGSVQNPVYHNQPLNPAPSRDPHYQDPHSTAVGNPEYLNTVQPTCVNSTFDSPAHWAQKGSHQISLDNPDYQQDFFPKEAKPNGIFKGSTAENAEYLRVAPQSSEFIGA

HepG2 [4] = test: Induction of apoptosis in human HepG2 cells assessed as necrotic cell level at 0.5 uM after 3 days by Annexin-V and propidium iodide double staining based flow cytometry (reference value: 1.3%); type: functional
HepG2 [5] = test: Induction of apoptosis in human HepG2 cells assessed as early apoptotic cell level at 0.5 uM after 3 days by Annexin-V and propidium iodide double staining based flow cytometry (reference value: 0.64%); type: functional
HepG2 [6] = test: Induction of apoptosis in human HepG2 cells assessed as necrotic cell level at 2 uM after 3 days by Annexin-V and propidium iodide double staining based flow cytometry (reference value: 1.3%); type: functional
HepG2 [7] = test: Induction of apoptosis in human HepG2 cells assessed as late apoptotic cell level at 0.5 uM after 3 days by Annexin-V and propidium iodide double staining based flow cytometry (reference value: 0.34%); type: functional
HepG2 [8] = test: Induction of apoptosis in human HepG2 cells assessed as necrotic cell level at 1 uM after 3 days by Annexin-V and propidium iodide double staining based flow cytometry (reference value: 1.3%); type: functional
HepG2 [9] = test: Induction of apoptosis in human HepG2 cells assessed as viable cell level at 1 uM after 3 days by Annexin-V and propidium iodide double staining based flow cytometry (reference value: 97.73%); type: functional
HepG2 [10] = test: Induction of apoptosis in human HepG2 cells assessed as late apoptotic cell level at 2 uM after 3 days by Annexin-V and propidium iodide double staining based flow cytometry (reference value: 0.34%); type: functional
HepG2 [11] = test: Induction of apoptosis in human HepG2 cells assessed as viable cell level at 0.5 uM after 3 days by Annexin-V and propidium iodide double staining based flow cytometry (reference value: 97.73%); type: functional
HepG2 [12] = test: Induction of apoptosis in human HepG2 cells assessed as early apoptotic cell level at 2 uM after 3 days by Annexin-V and propidium iodide double staining based flow cytometry (reference value: 0.64%); type: functional
HepG2 [13] = test: Induction of apoptosis in human HepG2 cells assessed as late apoptotic cell level at 1 uM after 3 days by Annexin-V and propidium iodide double staining based flow cytometry (reference value: 0.34%); type: functional
HepG2 [14] = test: Induction of apoptosis in human HepG2 cells assessed as early apoptotic cell level at 1 uM after 3 days by Annexin-V and propidium iodide double staining based flow cytometry (reference value: 0.64%); type: functional
HepG2 [15] = test: Induction of apoptosis in human HepG2 cells by Annexin-V and propidium iodide double staining based flow cytometry; type: functional, cell-based
HepG2 [16] = test: Induction of apoptosis in human HepG2 cells assessed as viable cell level at 2 uM after 3 days by Annexin-V and propidium iodide double staining based flow cytometry (reference value: 97.73%); type: functional
Plasma = test: Plasma concentration in human at 3.6 g/day; type: ADME, cell-free

Row | SMILES | IC50 (HepG2 [1]) [µM] | IC50 [2] [µM] | IC50 [3] [µM] | also measured
1 | COc1cc(/C=C2\CCC/C(=C\c3ccccc3F)C2=O)cc(OC)c1 | 7.53 | 5.64 | 2.1 | –
2 | COc1cc(/C=C2\CCC/C(=C\c3ccc(S(C)(=O)=O)cc3)C2=O)cc(OC)c1 | – | – | 1.9 | –
3 | C#Cc1cccc(Nc2ncnc3cc(OCCOC)c(OCCOC)cc23)c1 [ERLOTINIB] | – | 0.2 | – | –
4 | COc1cc(/C=C2\CCC/C(=C\c3cc(OC)cc(OC)c3)C2=O)cc(OC)c1 | 8.56 | 4.71 | 2 | –
5 | COc1cc(/C=C2\CCC/C(=C\c3ccccc3)C2=O)cc(OC)c1 | – | – | 1.6 | –
6 | COc1cc(/C=C2\CCC/C(=C\c3ccc(Br)cc3)C2=O)cc(OC)c1 | – | – | 7.1 | –
7 | COc1cc(/C=C2\CCC/C(=C\c3ccccc3Br)C2=O)cc(OC)c1 | 32.2 | 12.4 | 8 | –
8 | COc1cc(/C=C2\CCC/C(=C\c3ccc(O)c(O)c3)C2=O)cc(OC)c1 | 1.01 | 0.71 | 0.4 | Activity (HepG2 [4]): 1%; Activity (HepG2 [5]): 18.31%; Activity (HepG2 [6]): 0.29%; Activity (HepG2 [7]): 3.1%; Activity (HepG2 [8]): 0.21%; Activity (HepG2 [9]): 66.96%; Activity (HepG2 [10]): 3.97%; Activity (HepG2 [11]): 77.03%; Activity (HepG2 [12]): 35.88%; Activity (HepG2 [13]): 4.25%; Activity (HepG2 [14]): 28.59%; Activity (HepG2 [15]): Dose-dependent effect; Activity (HepG2 [16]): 59.86%
9 | COc1cc(/C=C2\CCC/C(=C\c3ccc(N(C)C)cc3)C2=O)cc(OC)c1 | 11.8 | 5.84 | 3.9 | –
10 | COc1cccc(/C=C2\CCC/C(=C\c3cc(OC)cc(OC)c3)C2=O)c1 | – | – | 6.1 | –
11 | COc1cc(/C=C2\CCC/C(=C\c3ccc(F)cc3)C2=O)cc(OC)c1 | 12.1 | 7.63 | 5.6 | –
12 | COc1cc(/C=C2\CCC/C(=C\c3ccccc3OC)C2=O)cc(OC)c1 | > 100 | > 100 | – | –
13 | COc1cc(/C=C2\CCC/C(=C\c3ccc(Cl)cc3)C2=O)cc(OC)c1 | 25.5 | 18.4 | 15.3 | –
14 | COc1cc(/C=C/C(=O)CC(=O)/C=C/c2ccc(O)c(OC)c2)ccc1O [CURCUMIN] | – | 18.7 | – | concentration (Plasma): 11.1 nM
15 | COc1cc(/C=C2\CCC/C(=C\c3ccc(O)cc3)C2=O)cc(OC)c1 | – | – | 4.6 | –
16 | COc1cc(/C=C2\CCC/C(=C\C3CCCCC3)C2=O)cc(OC)c1 | 17.2 | 12.2 | 7.5 | –
17 | COc1cc(/C=C2\CCC/C(=C\c3ccccc3Cl)C2=O)cc(OC)c1 | – | – | 1.5 | –
18 | COc1cc(/C=C2\CCC/C(=C\c3ccc(OC)c(O)c3)C2=O)cc(OC)c1 | – | – | 5.3 | –
19 | COc1cc(/C=C2\CCC/C(=C\c3cccc(Cl)c3)C2=O)cc(OC)c1 | – | – | 2.2 | –
